{
  "source": "ChEMBL document CHEMBL4706740",
  "about": "“Structure-Activity Study of Nitazoxanide Derivatives as Novel STAT3 Pathway Inhibitors” (ACS Med Chem Lett, 2021)",
  "key": {"[1]": {"biological_target": "Signal transducer and activator of transcription 3 (Homo sapiens) (UniProt P40763)", "sequence (P40763 whole entry)": "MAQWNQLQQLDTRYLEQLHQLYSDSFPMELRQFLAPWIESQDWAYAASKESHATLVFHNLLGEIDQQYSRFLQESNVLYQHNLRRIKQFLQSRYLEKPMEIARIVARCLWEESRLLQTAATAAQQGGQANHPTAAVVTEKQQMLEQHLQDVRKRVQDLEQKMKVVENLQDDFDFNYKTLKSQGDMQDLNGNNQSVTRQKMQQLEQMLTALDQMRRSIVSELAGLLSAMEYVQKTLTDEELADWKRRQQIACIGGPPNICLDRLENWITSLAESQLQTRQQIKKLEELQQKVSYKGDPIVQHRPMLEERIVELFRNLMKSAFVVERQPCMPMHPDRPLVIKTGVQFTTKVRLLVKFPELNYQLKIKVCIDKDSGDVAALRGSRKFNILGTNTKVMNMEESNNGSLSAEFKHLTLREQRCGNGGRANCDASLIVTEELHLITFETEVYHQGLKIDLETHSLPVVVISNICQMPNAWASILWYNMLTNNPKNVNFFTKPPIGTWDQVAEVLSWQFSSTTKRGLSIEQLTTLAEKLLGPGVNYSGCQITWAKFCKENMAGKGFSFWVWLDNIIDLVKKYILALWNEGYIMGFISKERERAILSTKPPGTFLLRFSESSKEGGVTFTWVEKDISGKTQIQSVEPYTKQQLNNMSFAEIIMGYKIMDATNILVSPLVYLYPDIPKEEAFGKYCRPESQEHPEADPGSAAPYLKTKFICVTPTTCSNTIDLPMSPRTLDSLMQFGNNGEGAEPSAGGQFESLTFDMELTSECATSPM", "assay": "Inhibition of STAT3 in human HeLa cells assessed as decrease in phosphorylation of STAT3 at Tyr705 after 1 hrs by Western blot analysis", "format": "cell-based", "conditions": "dose microM <=80, time 1.0 hrs", "summary_of_the_method": "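HeLa cells were treated with graded doses for 1 h or 24 h. Total cell lysates were immunoblotted with specific antibodies against p-STAT3 (Tyr705), p-STAT3 (Ser727) and total STAT3.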"}, "HeLa [2]": {"system": "HeLa", "assay": "Induction of apoptosis in human HeLa cells assessed as early apoptotic cells at 10 uM incubated for 24 hrs by Annexin V-FITC/PI staining based flow cytometry (reference value: 2.84%)", "format": "functional"}, "[3]": {"biological_target": "T1, Signal transducer and activator of transcription 5A (Homo sapiens) (UniProt P42229)", "T1 sequence (whole entry)": "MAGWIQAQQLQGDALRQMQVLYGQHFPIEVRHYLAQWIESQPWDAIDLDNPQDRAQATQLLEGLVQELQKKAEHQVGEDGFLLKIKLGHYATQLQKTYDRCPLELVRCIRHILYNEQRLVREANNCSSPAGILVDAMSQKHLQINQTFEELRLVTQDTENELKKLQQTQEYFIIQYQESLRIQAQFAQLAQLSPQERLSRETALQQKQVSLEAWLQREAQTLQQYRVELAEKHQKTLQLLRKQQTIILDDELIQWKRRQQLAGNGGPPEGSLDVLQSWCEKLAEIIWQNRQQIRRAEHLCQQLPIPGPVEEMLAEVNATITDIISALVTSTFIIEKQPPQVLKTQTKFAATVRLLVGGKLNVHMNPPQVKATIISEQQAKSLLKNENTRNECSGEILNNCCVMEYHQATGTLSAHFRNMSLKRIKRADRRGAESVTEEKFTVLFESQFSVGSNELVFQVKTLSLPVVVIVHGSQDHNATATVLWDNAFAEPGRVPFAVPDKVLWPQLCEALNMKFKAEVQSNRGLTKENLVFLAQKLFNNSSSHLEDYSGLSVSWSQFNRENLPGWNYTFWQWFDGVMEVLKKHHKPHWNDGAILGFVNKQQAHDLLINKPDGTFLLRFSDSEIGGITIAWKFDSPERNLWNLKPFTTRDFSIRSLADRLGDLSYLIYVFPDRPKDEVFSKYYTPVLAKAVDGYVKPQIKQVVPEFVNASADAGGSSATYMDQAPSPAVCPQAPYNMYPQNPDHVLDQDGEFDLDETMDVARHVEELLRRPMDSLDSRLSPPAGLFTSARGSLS", "assay": "Inhibition of STAT5 (unknown origin)"}, "HeLa [4]": {"system": "HeLa", "assay": "Effect on Src level in human Hela cells upto 80 uM after 24 hrs by Western blot analysis", "format": "functional, cell-based", "conditions": "dose microM <=80, time […]"}, "HT-29": {"system": "HT-29", "assay": "Antiproliferative activity against human HT29 cells assessed as cell growth inhibition measured after 48 hrs by MTT assay", "format": "functional, cell-based", "conditions": "HT-29, 48 h"}, "[5]": {"assay": "Tmax in Sprague-Dawley rat at 25 mg/kg, IG", "format": "ADME, organism-based", "conditions": "in vivo, po"}, "HeLa [6]": {"system": "HeLa", "assay": "Induction of apoptosis in human HeLa cells assessed as viable cells at 40 uM incubated for 24 hrs by Annexin V-FITC/PI staining based flow cytometry (reference value: 92.45%)", "format": "functional", "conditions": "read-out: Activity"}, "[7]": {"assay": "Apparent volume of distribution in Sprague-Dawley rat at 5 mg/kg, iv", "format": "ADME, organism-based", "conditions": "in vivo", "summary_of_the_method": "(§1)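 Rats, n = 3 per group, received a single dose either intragastrically (25 mg/kg) or intravenously (5 mg/kg). Plasma concentration–time curves were used to derive t1/2α, t1/2β, Vd/F, CL/F, AUC0–∞, Tmax and Cmax. Absolute oral bioavailability was calculated from the ig and iv data.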"}, "[8]": {"biological_target": "Signal transducer and activator of transcription 3 (Homo sapiens) (UniProt P40763)", "assay": "Inhibition of STAT3 in human HeLa cells assessed as decrease in phosphorylation of STAT3 at Tyr705 measured after 24 hrs by Western blot analysis", "format": "cell-based", "conditions": "dose microM <=80, time […]", "summary_of_the_method": "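HeLa cells exposed 24 h to a range of compound doses. Total cell lysates immunoblotted with specific antibodies for p-STAT3 (Tyr705), p-STAT3 (Ser727) and total STAT3.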"}, "[9]": {"biological_target": "Signal transducer and activator of transcription 3 (Homo sapiens) (UniProt P40763)", "assay": "Inhibition of STAT3 in human HeLa cells assessed as decrease in phosphorylation of STAT3 at Tyr705 upto 80 uM measured after 6 hrs by Western blot analysis", "format": "cell-based", "conditions": "dose microM <=80, time 6.0 hrs", "summary_of_the_method": "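Time course in HeLa cells given 80 μM compound, sampled from 15 min onward through multiple hours; parallel runs at 20 and 40 μM. Total cell lysates Western blotted for p-STAT3 (Tyr705), p-STAT3 (Ser727) and total STAT3.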"}, "[10]": {"biological_target": "Signal transducer and activator of transcription 3 (Homo sapiens) (UniProt P40763)", "assay": "Inhibition of STAT3 transcriptional activity in human HeLa cells assessed as downregulation of survivin expression upto 80 uM after 24 hrs by western blot analysis", "format": "cell-based", "conditions": "dose microM <=80, time […]", "summary_of_the_method": "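HeLa cells treated 24 h with a concentration series. Total cell lysates probed by Western blot with specific antibodies for the STAT3 target gene products cyclin D1, c-Myc and survivin.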"}, "[11]": {"biological_target": "Signal transducer and activator of transcription 3 (Homo sapiens) (UniProt P40763)", "assay": "Binding affinity to GST-tagged human STAT3 using 5-carboxyfluorescein labelled peptide incubated for 1 hr by fluorescence polarization assay"}, "HeLa [12]": {"system": "HeLa", "assay": "Induction of cell cycle arrest in human HeLa cells assessed as accumulation at G0/G1 phase at 10 uM measured after 24 hrs by flow cytometry analysis (reference value: 54.16%)", "format": "functional"}, "HeLa [13]": {"system": "HeLa", "assay": "Induction of cell cycle arrest in human HeLa cells assessed as accumulation at G0/G1 phase at 20 uM measured after 24 hrs by flow cytometry analysis (reference value: 54.16%)", "format": "functional"}, "HeLa [14]": {"system": "HeLa", "assay": "Induction of apoptosis in human HeLa cells assessed as late apoptotic cells at 40 uM incubated for 24 hrs by Annexin V-FITC/PI staining based flow cytometry (reference value: 4.7%)", "format": "functional"}, "[15]": {"assay": "AUC (0 to infinity) in Sprague-Dawley rat at 5 mg/kg, iv", "format": "ADME, organism-based", "design": "route intravenous, time infinity, dose 5 mg/kg", "conditions": "in vivo", "summary_of_the_method": "as §1"}, "[16]": {"biological_target": "Proto-oncogene tyrosine-protein kinase Src (Homo sapiens) (UniProt P12931)", "sequence (P12931 2-536 limits assumed)": "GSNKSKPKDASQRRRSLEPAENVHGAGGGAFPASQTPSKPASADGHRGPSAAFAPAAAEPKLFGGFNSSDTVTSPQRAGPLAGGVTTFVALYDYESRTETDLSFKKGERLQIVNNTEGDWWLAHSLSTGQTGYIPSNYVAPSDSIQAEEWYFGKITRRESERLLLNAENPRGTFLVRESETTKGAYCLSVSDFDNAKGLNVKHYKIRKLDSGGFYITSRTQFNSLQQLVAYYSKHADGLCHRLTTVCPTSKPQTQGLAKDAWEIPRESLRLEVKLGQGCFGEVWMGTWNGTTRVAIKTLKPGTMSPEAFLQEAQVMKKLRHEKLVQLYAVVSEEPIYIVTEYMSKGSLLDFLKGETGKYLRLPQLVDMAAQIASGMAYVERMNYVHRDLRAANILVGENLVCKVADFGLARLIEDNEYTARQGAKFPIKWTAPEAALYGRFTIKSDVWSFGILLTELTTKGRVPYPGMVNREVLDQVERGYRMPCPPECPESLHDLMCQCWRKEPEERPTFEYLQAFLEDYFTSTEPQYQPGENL", "assay": "Inhibition of Src phosphorylation at Tyr416 in human Hela cells upto 80 uM after 24 hrs by Western blot analysis", "format": "cell-based", "conditions": "dose microM <=80, time […]"}, "[17]": {"biological_target": "Signal transducer and activator of transcription 3 (Homo sapiens) (UniProt P40763)", "assay": "Inhibition of IL-6 induced STAT3 transcriptional activity in human HEK-Blue IL-6 cells assessed as secreted embryonic alkaline phosphatase reporter gene expression at 10 uM by microplate reader", "format": "cell-based", "summary_of_the_method": "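Single-concentration screen in HEK-Blue IL-6 cells: % inhibition of the SEAP reporter read-out of STAT3 pathway activity, with viability checked by MTT in parallel. Values are averages of three independent experiments.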"}, "[18]": {"assay": "Absolute bioavailability in Sprague-Dawley rat at 25 mg/kg, IG", "format": "ADME, organism-based", "conditions": "in vivo, po", "summary_of_the_method": "as §1"}, "[19]": {"biological_target": "Tyrosine-protein kinase JAK2 (Homo sapiens) (UniProt O60674)", "sequence (O60674 whole entry)": "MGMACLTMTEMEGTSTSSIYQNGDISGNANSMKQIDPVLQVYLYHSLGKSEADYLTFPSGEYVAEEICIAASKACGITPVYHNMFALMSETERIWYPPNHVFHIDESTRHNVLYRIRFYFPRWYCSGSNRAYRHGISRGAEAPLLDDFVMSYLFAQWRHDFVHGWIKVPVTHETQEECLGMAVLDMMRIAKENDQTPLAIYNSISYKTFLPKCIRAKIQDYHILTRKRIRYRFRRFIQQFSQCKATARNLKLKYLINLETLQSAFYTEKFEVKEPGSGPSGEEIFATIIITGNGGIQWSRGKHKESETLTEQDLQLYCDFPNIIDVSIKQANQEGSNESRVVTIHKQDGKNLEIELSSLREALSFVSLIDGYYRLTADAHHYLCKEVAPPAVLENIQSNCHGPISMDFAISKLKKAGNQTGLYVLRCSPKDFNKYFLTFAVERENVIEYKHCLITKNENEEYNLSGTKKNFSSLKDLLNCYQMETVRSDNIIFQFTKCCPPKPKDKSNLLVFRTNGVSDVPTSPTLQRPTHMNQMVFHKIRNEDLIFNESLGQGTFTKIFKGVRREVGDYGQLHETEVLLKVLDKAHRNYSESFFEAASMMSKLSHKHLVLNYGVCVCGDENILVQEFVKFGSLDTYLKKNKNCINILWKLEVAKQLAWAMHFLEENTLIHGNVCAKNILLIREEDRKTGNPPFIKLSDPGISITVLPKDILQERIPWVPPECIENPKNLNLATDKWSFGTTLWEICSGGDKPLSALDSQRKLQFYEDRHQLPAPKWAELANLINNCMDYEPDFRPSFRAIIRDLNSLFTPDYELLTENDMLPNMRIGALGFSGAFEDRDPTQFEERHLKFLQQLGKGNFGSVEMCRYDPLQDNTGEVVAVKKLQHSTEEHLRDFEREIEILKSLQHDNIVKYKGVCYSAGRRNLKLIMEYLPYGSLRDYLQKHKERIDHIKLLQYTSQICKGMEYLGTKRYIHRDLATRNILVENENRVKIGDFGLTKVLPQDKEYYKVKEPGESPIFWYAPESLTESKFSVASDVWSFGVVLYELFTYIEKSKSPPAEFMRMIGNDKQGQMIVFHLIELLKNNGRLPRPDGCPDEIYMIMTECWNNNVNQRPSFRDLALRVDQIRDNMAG", "assay": "Inhibition of Jak2 phosphorylation at Tyr1007/1008 in human Hela cells upto 80 uM after 24 hrs by Western blot analysis", "format": "cell-based", "conditions": "dose microM <=80, time […]"}, "[20]": {"assay": "Elimination Half life in Sprague-Dawley rat at 25 mg/kg, IG", "format": "ADME, organism-based", "conditions": "in vivo, po, read-out: beta t1/2 (converted)", "summary_of_the_method": "as §1"}, "[21]": {"biological_target": "Signal transducer and activator of transcription 3 (Homo sapiens) (UniProt P40763)", "assay": "Inhibition of STAT3 in human Hela cell lysate assessed as inhibition of protein and DNA interaction upto 100 uM cells preincubated 1 hr by electrophoretic mobility shift assay", "format": "subcellular", "conditions": "dose microM <=100, time 1.0 hrs"}},
  "note": "Calls of active or inactive are those of the source. The rule behind the calls is not given here.",
  "data": [
    {"smiles": "CC(=O)Oc1ccccc1C(=O)Nc1ncc([N+](=O)[O-])s1", "note": "[NITAZOXANIDE]", "values": [
      {"measurement": "inhibition", "setting": "[1]", "result": "Dose-dependent effect"},
      {"measurement": "Activity", "setting": "HeLa [2]", "result": 2.34, "unit": "%"},
      {"measurement": "inhibition", "setting": "[3]", "result": "inactive"},
      {"measurement": "Activity", "setting": "HeLa [4]", "result": "inactive"},
      {"measurement": "IC50", "setting": "HT-29", "result": "> 50", "unit": "µM"},
      {"measurement": "Tmax", "setting": "[5]", "result": 2, "unit": "h"},
      {"measurement": "viability at 40 µM", "setting": "HeLa [6]", "result": 77.3, "unit": "%"},
      {"measurement": "Vd/F", "setting": "[7]", "result": 0.08, "unit": "L/kg"},
      {"measurement": "inhibition", "setting": "[8]", "result": "Dose-dependent effect"},
      {"measurement": "inhibition", "setting": "[9]", "result": "inactive"},
      {"measurement": "inhibition", "setting": "[10]", "result": "Dose-dependent effect"},
      {"measurement": "Activity", "setting": "[11]", "result": "inactive"},
      {"measurement": "Activity", "setting": "HeLa [12]", "result": 61.96, "unit": "%"},
      {"measurement": "Activity", "setting": "HeLa [13]", "result": 69.88, "unit": "%"},
      {"measurement": "Activity", "setting": "HeLa [14]", "result": 15.12, "unit": "%"},
      {"measurement": "AUC(0-inf)", "setting": "[15]", "result": 11200, "unit": "ng·h/mL"},
      {"measurement": "inhibition", "setting": "[16]", "result": "inactive"},
      {"measurement": "inhibition", "setting": "[17]", "result": 54.6, "unit": "%"},
      {"measurement": "bioavailability", "setting": "[18]", "result": 5.7, "unit": "%"},
      {"measurement": "inhibition", "setting": "[19]", "result": "inactive"},
      {"measurement": "half-life", "setting": "[20]", "result": 48, "unit": "min"},
      {"measurement": "inhibition", "setting": "[21]", "result": "inactive"}
    ]}
  ]
}
